From paper PMC3355519 (Journal of Medicinal Chemistry, 2012)

Key:
[1] = tested on: HIV-1 protease D30N/N88D double mutant; settings: cited from earlier work
HIV-1 PRV82A = HIV-1 PRV82A (Human immunodeficiency virus type 1 group M subtype B, UniProt P04585, C555A/C583A/L521I/L551I/Q495K/V570A); assay: HIV-1 protease inhibition, fluorogenic p2/NC substrate, V82A mutant; assay type: biochemical; settings: PRV82A vs PRWT
Method in brief: (§1)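 Recombinant HIV-1 protease (HXB2) carried stabilising substitutions Q7K, L33I, L63I, C67A and C95A, plus the point mutation introduced by site-directed mutagenesis. It was expressed in E. coli BL21(DE3) and purified from inclusion bodies. Enzyme (12-45 nM final) was preincubated 5 min at 37 °C with test compound or DMSO in 0.1 M MES pH 5.6, 0.4 M NaCl, 1 mM EDTA, 5% glycerol. Abz-Thr-Ile-Nle-p-nitro-Phe-Gln-Arg-NH2 started the reaction, read 5 min at ex 340/em 420 nm. Ki = (IC50 − [E]/2)/(1 + [S]/Km).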

HIV-1 PRI47V = HIV-1 PRI47V (Human immunodeficiency virus type 1 group M subtype B, UniProt P04585, C555A/C583A/I535V/L521I/L551I/Q495K); assay: HIV-1 protease inhibition, fluorogenic p2/NC substrate, I47V mutant; assay type: biochemical
Method in brief: as §1

HIV-1LAI = settings: against HIV-1LAI; cited from earlier work

SMILES | increase of Ki value compared to wild-type [1] | change in the inhibition constant vs wild-type (HIV-1 PRV82A) | Ki (HIV-1 PRI47V; Ki, PRI47V, pH 5.6, 37 °C) | change in the inhibition constant vs wild-type (HIV-1 PRI47V; PRI47V vs PRWT) | selectivity index (CC50/EC50) (HIV-1LAI)
Cc1c(O)cccc1C(=O)N[C@@H](CSc1ccccc1)[C@H](O)CN1C[C@H]2CCCC[C@H]2C[C@H]1C(=O)NC(C)(C)C [NFV, nelfinavir] | 260 fold | – | – | – | –
COc1ccc(S(=O)(=O)N(C[C@H]2CCC(=O)N2)C[C@@H](O)[C@H](Cc2ccccc2)NC(=O)O[C@@H]2C[C@@H]3CCO[C@@H]3C2)cc1 [Compound 1] | – | less than 2 fold | 400 pM | less than 2 fold | > 3,600
